Values after ≈ are worked out from the molar mass of the structure shown. Active and inactive are the calls of the source. The calls are words filed in the database; no cut-off is given here.
Key:
Candida albicans [1] = assay: Antibiofilm activity against Candida albicans ATCC 24433 at 1000 ug/ml after 24 hrs by XTT-based colorimetric assay; type: functional, organism-based
In short: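 Biofilms grown from overnight YPD cells, PBS-washed and resuspended to 1.0 × 10^6 cfu/mL in RPMI-1640 plus MOPS, 37 °C for 24 h. After three PBS washes, treated a further 24 h at 37 °C. Then 0.5 mg/mL XTT for 2 h, read at 490 nm. MIC taken as the lowest concentration giving ≥80% reduction in XTT reduction.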

Candida albicans [2] = assay: Antibiofilm activity against Candida albicans ATCC 24433 after 24 hrs by XTT-based colorimetric assay; type: functional; settings: ATCC 24433, 24 h
In short: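 XTT assay: YPD overnight culture, PBS-washed, 1.0 × 10^6 cfu/mL in RPMI-1640/MOPS; biofilms formed at 37 °C for 24 h, washed, then treated 24 h at 37 °C; 0.5 mg/mL XTT for 2 h, read at 490 nm. MIC = lowest concentration giving ≥80% reduction in XTT signal.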

Candida albicans [3] = assay: Antibiofilm activity against Candida albicans ATCC 24433 at 1000 ug/ml after 24 hrs by scanning electron microscopic analysis; type: functional, organism-based
In short: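 Biofilms grown from 1.0 × 10^6 cfu/mL suspensions on poly-L-lysine-treated glass coverslips, 37 °C for 24 h. PBS-washed three times, then exposed to drug for another 24 h. Fixed overnight in 2.5% glutaraldehyde in 0.2 M PBS (pH 7.2), then 1% osmium for 2 h. Ethanol-dehydrated, critical-point dried, gold-coated, and imaged by SEM at high vacuum, 10 kV.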

Candida albicans [4] = assay: Antifungal activity against Candida albicans ATCC 24433 assessed as growth inhibition after 24 hrs by broth microdilution assay; type: functional; settings: ATCC 24433, 24 h
In short: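 Broth microdilution: 24-h colonies suspended in 0.85% saline, diluted in RPMI-1640 with MOPS to 1.0 × 10^4 cfu/mL final, mixed 1:1 with sample; 35 °C, 24 h; OD 595 nm. MIC = lowest concentration giving 80% growth reduction. Fluconazole positive control; SD from three independent experiments.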

OC(Cn1cncn1)(Cn1cncn1)c1ccc(F)cc1F [FLUCONAZOLE]
Activity (Candida albicans [1]): inactive
MIC80 (Candida albicans [2]): > 1000 µg/mL
Activity (Candida albicans [3]): inactive
MIC80 (Candida albicans [4]): 0.25 µg/mL (≈ 0.816 µM)

Reference: ChEMBL document CHEMBL3751733, “Synergistic Antifungal Meroterpenes and Dioxolanone Derivatives from the Endophytic Fungus Guignardia sp” (J Nat Prod, 2015)
